We go through three molecules from ChEMBL document CHEMBL5252510, “A Novel Potent Oral Series of VEGFR2 Inhibitors Abrogate Tumor Growth by Inhibiting Angiogenesis” (J Med Chem, 2016).

pIC50: −log10 of the molar value. Active and inactive are the calls of the source. The rule behind the calls is not given here. Bounds are passed on as bounds.

The subject of test [1] is BaF3. Description: Antiproliferative activity against mouse BaF3 cells expressing Trp-MET assessed as cell growth inhibition measured after 72 hrs by Alamar Blue assay. The conditions noted are these: BaF3, 72 h. A general note: The colour change of resazurin is a common sign of viable cells or microbes.
The species named for test [2] is Mus musculus. Put plainly: Antiangiogenic activity in C57BL/6jNpa mouse harbouring mouse B16-BL6 cells assessed as reduction in K-trans level measured after 3 days by DCE-MRI assay relative to control. More on the design: scale not given: the % may be the effect or the level left. The conditions noted are these: time 3 day. It is filed as functional. The method in brief:
(§1)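 C57BL/6JNpa mice bearing B16/BL6 cervical lymph-node metastases, at least 8 per group, anaesthetized and given contrast agent; DCE-MRI Ktrans and iAUEC (permeability) and Vp (plasma volume) measured before and again after daily treatment; change per mouse recorded, mean ± SEM, one-way ANOVA with Holm-Sidak comparisons versus vehicle.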

Test [3] concerns HUVEC. Put plainly: Antiproliferative activity against VEGF-stimulated HUVEC cells assessed as cell growth inhibition measured after 24 hrs by BrdUrd incorporation based spectrophotometric analysis. The note with it: Homo sapiens.
For test [4], the system named is BaF3. Description: Antiproliferative activity against mouse BaF3 cells expressing Tel-FGFR3 assessed as cell growth inhibition measured after 72 hrs by Alamar Blue assay. The note with it: BaF3, 72 h.
The species entered for test [5] is Mus musculus. Put plainly: Antiangiogenic activity in C57BL/6jNpa mouse harbouring mouse B16-BL6 cells assessed as reduction in K-trans level by measuring T/C ratio measured after 3 days by DCE-MRI assay. The conditions noted are these: time 3 day. It is filed as functional. Put shortly:
as §1

Test [6] has as its system BN472 cell. Put plainly: Antitumor activity against rat BN472 cell implanted in Brown-Norway rat assessed as reduction in perfused blood vessels at 100 mg/kg, po qd measured upto 14 days by Ki67 staining based microscopic analysis. The conditions noted are these: time <= 14.0 day, in the assay text read “Hoechst dye staining” for “Ki67 staining”. It is filed as functional, organism-based. Put shortly:
(§2)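 BN472-bearing Brown-Norway rats dosed orally; Hoechst dye i.v. shortly before sacrifice to mark perfused vessels; tumors cryosectioned at 10 micron, blocked in 10 % goat serum/0.1 % Triton X-100, stained with rabbit anti-Ki67 (1:200) or anti-caspase 3 (1:10) and fluorescent secondary antibodies; fluorescence microscopy.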

In test [7] the test system is BaF3. Put plainly: Antiproliferative activity against mouse BaF3 cells expressing KIT D816V mutant assessed as cell growth inhibition measured after 72 hrs by Alamar Blue assay. The conditions noted are these: BaF3, 72 h.
Test [8] concerns BaF3. Put plainly: Antiproliferative activity against mouse BaF3 cells expressing FLT3-ITD assessed as cell growth inhibition measured after 72 hrs by Alamar Blue assay. The conditions noted are these: BaF3, 72 h.
Test [9] is filed under the species Mus musculus. Put plainly: Antiangiogenic activity in C57BL/6jNpa mouse harbouring mouse B16-BL6 cells assessed as reduction in iAUEC level by measuring T/C ratio measured after 3 days by DCE-MRI assay. The test is classed as functional. The conditions noted are these: time 3 day. The method in brief:
as §1

For test [10], the system named is BaF3. Put plainly: Antiproliferative activity against mouse BaF3 cells assessed as cell growth inhibition measured after 72 hrs by Alamar Blue assay. The note with it: BaF3, 72 h.
Test [11] relates to B16-BL6. Put plainly: Antitumor activity against mouse B16-BL6 cells implanted in C57BL/6jNpa mouse assessed as primary tumor growth inhibition by measuring T/C ratio at 100 mg/kg, po qd administered started on day 7 post implantation measured after 21 days. The note with it: time 7-21 day. It is filed as functional. Put shortly: (§3)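 Female C57BL/6JNpa mice, 50000 B16/BL6 cells intradermally in both ear pinnae; primary tumor area (mm²) imaged days 7, 14, 21; randomized day 7 into groups of 5-6, oral dosing in PEG200 or PEG300 vehicle daily (or every 2 days) for 14 days; day 21 cervical lymph nodes weighed, metastasis lysates assayed for TIE-2 by ELISA; T/C ratios.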

Test [12] concerns B16-BL6. Description: Antitumor activity against mouse B16-BL6 cells implanted in C57BL/6jNpa mouse assessed as metastatic tumor growth inhibition at 100 mg/kg, po qd administered started on day 7 post implantation measured after 21 days relative to control. The test is classed as functional, organism-based. The note with it: time 7-21 day. Put shortly: as §3
In test [13] the test system is B16-BL6. Put plainly: Antitumor activity against mouse B16-BL6 cells implanted in C57BL/6jNpa mouse assessed as metastatic tumor growth inhibition by measuring T/C ratio at 100 mg/kg, po qd administered started on day 7 post implantation measured after 21 days relative to control. The test is classed as functional. The conditions noted are these: time 7-21 day. The method in brief: as §3

Test [14] has as its system BaF3. Put plainly: Antiproliferative activity against mouse BaF3 cells expressing Tel-PDGFRbeta assessed as cell growth inhibition measured after 72 hrs by Alamar Blue assay. The note with it: BaF3, 72 h.
The subject of test [15] is BaF3. Description: Antiproliferative activity against mouse BaF3 cells expressing PTC3-RET assessed as cell growth inhibition measured after 72 hrs by Alamar Blue assay. The conditions noted are these: BaF3, 72 h.
The species named for test [16] is Mus musculus. Put plainly: Antiangiogenic activity in C57BL/6jNpa mouse harbouring mouse B16-BL6 cells assessed as reduction in iAUEC level measured after 3 days by DCE-MRI assay relative to control. The test is classed as functional. On the set-up: scale not given: the % may be the effect or the level left. The note with it: time 3 day. Put shortly:
as §1

In test [17] the test system is BN472 cell. Put plainly: Induction of apoptosis in rat BN472 cell implanted in Brown-Norway rat assessed as effect on caspase 3 level at 100 mg/kg, po qd measured upto 14 days by microscopic analysis. The test is classed as functional, organism-based. The note with it: time <= 14.0 day. The method in brief: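 BN472 fragments were grown in mammary fat pads of female Brown-Norway rats and dosed orally for 14 days. Hoechst dye was given i.v. 2 min before sacrifice. Excised tumors were cut as 10 micron frozen sections, blocked with 10 % normal goat serum/0.1 % Triton X-100 and stained with rabbit anti-rat caspase 3 (1:10), then a TRITC or FITC secondary. Read by fluorescence microscopy.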

In test [18] the test system is BN472 cell. Put plainly: Antitumor activity against rat BN472 cell implanted in Brown-Norway rat assessed as reduction in perfused blood vessels at 100 mg/kg, po qd measured upto 14 days by Hoechst staining based microscopic analysis. It is filed as functional, organism-based. The conditions noted are these: time <= 14.0 day. The method in brief: as §2
The species named for test [19] is Mus musculus. Put plainly: Antiangiogenic activity in C57BL/6jNpa mouse harbouring mouse B16-BL6 cells assessed as reduction in tumor plasma volume by measuring T/C ratio measured after 3 days by DCE-MRI assay. It is filed as functional. The conditions noted are these: time 3 day. Put shortly: as §1
The subject of test [20] is BaF3. Description: Antiproliferative activity against mouse BaF3 cells expressing NPM-ALK assessed as cell growth inhibition measured after 72 hrs by Alamar Blue assay. The conditions noted are these: BaF3, 72 h.
Test [21] concerns HUVEC. Put plainly: Antiproliferative activity against bFGF-stimulated HUVEC cells assessed as cell growth inhibition measured after 24 hrs by BrdUrd incorporation based spectrophotometric analysis. The conditions noted are these: Homo sapiens.
Test [22] has as its system BaF3. Description: Antiproliferative activity against mouse BaF3 cells expressing Tel-IGF-1R assessed as cell growth inhibition measured after 72 hrs by Alamar Blue assay. The conditions noted are these: BaF3, 72 h.
The species entered for test [23] is Mus musculus. Description: Antiangiogenic activity in C57BL/6jNpa mouse harbouring mouse B16-BL6 cells assessed as reduction in tumor plasma volume measured after 3 days by DCE-MRI assay relative to control. The test is classed as functional. On the set-up: scale not given: the % may be the effect or the level left. The conditions noted are these: time 3 day. Put shortly:
as §1

Test [24] deals with B16-BL6. Put plainly: Antitumor activity against mouse B16-BL6 cells implanted in C57BL/6jNpa mouse assessed as primary tumor growth inhibition at 100 mg/kg, po qd administered started on day 7 post implantation measured after 21 days relative to control. It is filed as functional, organism-based. The conditions noted are these: time 7-21 day. The method in brief: as §3
For test [25], the system named is BaF3. Put plainly: Antiproliferative activity against mouse BaF3 cells expressing Bcr-ABL assessed as cell growth inhibition measured after 72 hrs by Alamar Blue assay. The note with it: BaF3, 72 h.
The subject of test [26] is BaF3. Description: Antiproliferative activity against mouse BaF3 cells expressing ERBB2 V659E mutant assessed as cell growth inhibition measured after 72 hrs by Alamar Blue assay. The note with it: BaF3, 72 h.
In test [27] the target is Hepatocyte growth factor receptor (Homo sapiens) (UniProt P08581). Description: Inhibition of human recombinant GST-fused c-MET expressed in baculovirus expression system using poly-Glu-Tyr (4:1) as substrate measured after 10 mins in presence of gamma-[33P]-ATP by scintillation counting analysis. Put shortly: (§4)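 GST-fused kinase domains were expressed in baculovirus and purified on glutathione-Sepharose. 10 min at ambient temperature, stopped with EDTA. Filter binding and scintillation counting. IC50 by linear regression of percent inhibition.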

Test [28] has as its target Fibroblast growth factor receptor 3 (Homo sapiens) (UniProt P22607). Description: Inhibition of human recombinant GST-fused FGFR3 expressed in baculovirus expression system using poly-Glu-Tyr (4:1) as substrate measured after 10 mins in presence of gamma-[33P]-ATP by scintillation counting analysis. The method in brief: as §4
The target in test [29] is Cyclin-dependent kinase 1 (Homo sapiens) (UniProt P06493). Description: Inhibition of human recombinant GST-fused CDK1 expressed in baculovirus expression system using poly-Glu-Tyr (4:1) as substrate measured after 10 mins in presence of gamma-[33P]-ATP by scintillation counting analysis. The method in brief: as §4
Test [30] can be described thus: Antitumor activity against rat BN472 cell implanted in Brown-Norway rat assessed as tumor growth inhibition by measuring T/C ratio at 30 mg/kg, po qd measured upto 14 days. The note with it: time <= 14 day. It is filed as functional. The method in brief: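 Female Brown-Norway rats (160–180 g) received 3 mm³ BN472 tumor fragments in the mammary fat pad. Randomized at about 200 mm² tumor, 2–3 weeks after transplant, into groups of 7–8. Oral daily dosing in PEG300 vehicle for 14 days. Tumor growth curves were compared with vehicle. Experiment run twice.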

The test system of test [31] is Mus musculus. Put plainly: Anti-angiogenesis activity in FVB mouse model assessed as inhibition of VEGF-induced tissue weight at 50 mg/kg, po qd treated for 4 to 6 hrs prior to chamber implantation and continuing for 4 days measured after 24 hrs post last dose. The conditions noted are these: time 5.0 day. The test is classed as functional, organism-based. Put shortly:
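Chamber model in female FVB mice: VEGF (2 μg/mL) agar/heparin chambers s.c. in flank, oral dosing once daily starting 4-6 h before implantation and continuing 4 days; vascularized tissue harvested and weighed 24 h after final dose; 6 mice per group.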

By pIC50 is commonly meant −log10 of the IC50, conventionally taken in molar units.

Chain of Fibroblast growth factor receptor 3 (Homo sapiens) (P22607 23-806 limits assumed): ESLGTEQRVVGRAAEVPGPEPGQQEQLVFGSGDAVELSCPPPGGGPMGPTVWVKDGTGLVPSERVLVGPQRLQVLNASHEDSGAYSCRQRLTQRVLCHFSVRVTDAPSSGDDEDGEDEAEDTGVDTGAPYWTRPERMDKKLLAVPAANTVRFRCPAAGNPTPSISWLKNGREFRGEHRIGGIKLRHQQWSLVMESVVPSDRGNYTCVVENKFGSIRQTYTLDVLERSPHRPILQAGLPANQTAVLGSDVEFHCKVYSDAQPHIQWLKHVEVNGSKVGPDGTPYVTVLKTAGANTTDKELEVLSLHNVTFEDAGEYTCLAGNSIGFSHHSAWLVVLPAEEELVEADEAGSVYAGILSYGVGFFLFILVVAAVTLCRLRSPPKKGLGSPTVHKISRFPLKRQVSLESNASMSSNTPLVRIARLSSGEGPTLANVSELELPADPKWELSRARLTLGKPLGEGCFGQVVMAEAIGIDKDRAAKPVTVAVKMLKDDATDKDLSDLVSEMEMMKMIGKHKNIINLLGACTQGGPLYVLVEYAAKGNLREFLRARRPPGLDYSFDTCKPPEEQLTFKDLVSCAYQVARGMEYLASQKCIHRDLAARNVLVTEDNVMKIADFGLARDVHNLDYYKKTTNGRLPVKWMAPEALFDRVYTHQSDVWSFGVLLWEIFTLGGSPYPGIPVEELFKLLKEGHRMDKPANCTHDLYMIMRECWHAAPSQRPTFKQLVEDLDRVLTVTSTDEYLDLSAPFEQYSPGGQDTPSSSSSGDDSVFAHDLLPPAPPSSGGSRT
Chain of Hepatocyte growth factor receptor (Homo sapiens) (P08581 whole entry, the tested form may be a part): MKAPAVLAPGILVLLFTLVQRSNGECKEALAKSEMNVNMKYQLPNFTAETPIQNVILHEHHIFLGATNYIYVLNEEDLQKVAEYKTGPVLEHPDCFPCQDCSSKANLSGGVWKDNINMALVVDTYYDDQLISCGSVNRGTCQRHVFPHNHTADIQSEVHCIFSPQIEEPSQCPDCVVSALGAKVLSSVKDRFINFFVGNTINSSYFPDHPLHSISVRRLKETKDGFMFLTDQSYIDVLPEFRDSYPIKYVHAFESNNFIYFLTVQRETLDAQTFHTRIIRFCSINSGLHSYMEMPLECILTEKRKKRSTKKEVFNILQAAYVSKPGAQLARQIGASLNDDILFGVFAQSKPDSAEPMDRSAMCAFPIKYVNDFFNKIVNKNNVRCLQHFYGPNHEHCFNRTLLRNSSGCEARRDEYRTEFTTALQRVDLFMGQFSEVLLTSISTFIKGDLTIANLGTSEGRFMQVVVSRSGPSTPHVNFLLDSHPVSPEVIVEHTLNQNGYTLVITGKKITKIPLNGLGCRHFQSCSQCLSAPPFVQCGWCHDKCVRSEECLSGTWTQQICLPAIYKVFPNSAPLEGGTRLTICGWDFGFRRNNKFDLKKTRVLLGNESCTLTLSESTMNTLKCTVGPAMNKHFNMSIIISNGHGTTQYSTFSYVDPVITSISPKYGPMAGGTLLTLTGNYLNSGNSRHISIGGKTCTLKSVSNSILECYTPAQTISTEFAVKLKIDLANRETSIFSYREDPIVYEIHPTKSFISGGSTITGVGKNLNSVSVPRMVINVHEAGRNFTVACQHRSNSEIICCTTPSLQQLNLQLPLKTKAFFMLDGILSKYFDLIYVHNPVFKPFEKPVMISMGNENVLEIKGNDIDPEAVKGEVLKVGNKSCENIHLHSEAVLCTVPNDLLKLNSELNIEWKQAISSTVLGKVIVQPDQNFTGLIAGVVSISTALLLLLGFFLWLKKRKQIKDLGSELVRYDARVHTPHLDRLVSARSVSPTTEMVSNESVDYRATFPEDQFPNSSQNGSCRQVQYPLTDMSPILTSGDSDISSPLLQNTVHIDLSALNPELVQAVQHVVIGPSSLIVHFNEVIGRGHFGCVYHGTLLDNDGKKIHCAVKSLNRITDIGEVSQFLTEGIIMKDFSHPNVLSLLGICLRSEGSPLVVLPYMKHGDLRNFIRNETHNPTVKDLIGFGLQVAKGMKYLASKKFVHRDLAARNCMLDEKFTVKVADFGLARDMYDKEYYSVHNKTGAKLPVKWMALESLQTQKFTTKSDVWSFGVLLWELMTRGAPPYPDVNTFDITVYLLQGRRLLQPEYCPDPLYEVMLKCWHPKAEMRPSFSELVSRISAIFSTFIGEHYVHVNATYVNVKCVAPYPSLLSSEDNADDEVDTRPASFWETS
Chain of Cyclin-dependent kinase 1 (Homo sapiens) (P06493 whole entry, looked up, the tested form may be a part): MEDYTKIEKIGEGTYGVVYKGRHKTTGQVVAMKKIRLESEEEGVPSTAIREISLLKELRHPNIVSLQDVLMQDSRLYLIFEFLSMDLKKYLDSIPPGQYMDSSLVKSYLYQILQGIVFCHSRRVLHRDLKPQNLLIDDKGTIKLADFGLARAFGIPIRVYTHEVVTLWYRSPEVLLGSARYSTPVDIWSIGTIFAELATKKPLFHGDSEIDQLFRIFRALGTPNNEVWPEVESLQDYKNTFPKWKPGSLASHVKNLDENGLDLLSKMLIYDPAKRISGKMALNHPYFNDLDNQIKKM

As to `Clc1ccc(Nc2nnc(Cc3ccncc3)c3ccccc23)cc1.O=C(O)CCC(=O)O`, the negative logarithm of the IC50 (pIC50) was below 5.00 in the test on BaF3 [1]; 8.15 with HUVEC [3]; below 5.00 with BaF3 [4]; below 5.00 in the test on BaF3 [7]; below 5.00 in the test with BaF3 [8]; below 5.00 with BaF3 [10]. In addition, the pIC50 with BaF3 [14] is 7.12; in the test on BaF3 [15], below 5.00; in the test on BaF3 [20], below 5.00; in the test with HUVEC [21], below 5.52; in the test with BaF3 [22], below 5.00; in the test with BaF3 [25], below 5.00. The pIC50 in the test on BaF3 [26] is below 5.00. For the same molecule, the values for the Activity in the test filed under Mus musculus [2], in the test listed under Mus musculus [16] and in the test listed under Mus musculus [23] were 51%, 33% and 33%, respectively. Further, the T/C is 0.49 in the test listed under Mus musculus [5]; 0.61 in the test listed under Mus musculus [9]; 0.44 in the test on B16-BL6 [11]; 0.34 with B16-BL6 [13]; 0.67 in the test listed under Mus musculus [19]. Besides, the outcome in the test with BN472 cell [6], in the test with B16-BL6 [12], in the test on BN472 cell [17], with BN472 cell [18] and with B16-BL6 [24] was Active.
As for `CCN(CC)CCNC(=O)c1c(C)[nH]c(/C=C2\C(=O)Nc3ccc(F)cc32)c1C` [SUNITINIB], the negative logarithm of the IC50 (pIC50) was 5.29 in the test with BaF3 [1]; 8.15 in the test on HUVEC [3]; 5.81 with BaF3 [4]; 5.83 in the test with BaF3 [7]; 7.46 in the test on BaF3 [8]; below 5.00 with BaF3 [10]. The pIC50 was 8.64 in the test with BaF3 [14]; 6.53 in the test on BaF3 [15]; 5.94 in the test on BaF3 [20]; below 5.52 with HUVEC [21]; 5.89 in the test with BaF3 [22]; 5.14 in the test on BaF3 [25]. In the test on BaF3 [26], the pIC50 is 5.41. Also, the inhibition result in [27], in [28] and in test [29] was “Active” throughout.
As to `COc1cc2/c(=N/c3ccc(Br)cc3F)nc[nH]c2cc1OCC1CCN(C)CC1` [VANDETANIB], the T/C in [30] came to 0.35. Further, the outcome in the test on Mus musculus [31] was Active.
